Data as given in ChEMBL document CHEMBL3232894, “Discovery of AMG 925, a FLT3 and CDK4 dual kinase inhibitor with preferential affinity for the activated state of FLT3” (J Med Chem, 2014).
Calls of active or inactive are those of the source. The calls are words filed in the database; no cut-off is given here.

Assays:
[1] = target: Cyclin-dependent kinase 4/cyclin D1 (Homo sapiens, UniProt P11802); assay: Inhibition of CDK4/cyclin D1 (unknown origin) using Rb as substrate after 60 mins by scintillation counting analysis in presence of [r-33P]ATP; assay type: protein-complex assay
[2] = Clearance in iv dosed rat; assay type: ADME, organism-based; details: in vivo
Outline: (§1)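 Intravenous and oral (gavage, solution) PK in rat, dog and cynomolgus monkey. The rat vehicle for both routes was water/acetate/tween at pH 4, 96/3/1 (v/v/v). Dog and monkey iv doses used 40% PG aqueous solution at pH 2, and their oral doses used 20% captisol aqueous solution.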

Homo sapiens = organism: Homo sapiens; assay: Selectivity ratio of IC50 for CDK1/cyclin B (unknown origin) to IC50 for CDK4/cyclin D1 (unknown origin)
[3] = target: T1, Receptor-type tyrosine-protein kinase FLT3 (Homo sapiens, UniProt P36888); assay: Inhibition of GST-fused human FLT3 cytoplasmic domain (amino acids 564 to 993) using Ulight-JAK1 as substrate after 1 hr by TR-FRET assay
T1 sequence (P36888 whole entry): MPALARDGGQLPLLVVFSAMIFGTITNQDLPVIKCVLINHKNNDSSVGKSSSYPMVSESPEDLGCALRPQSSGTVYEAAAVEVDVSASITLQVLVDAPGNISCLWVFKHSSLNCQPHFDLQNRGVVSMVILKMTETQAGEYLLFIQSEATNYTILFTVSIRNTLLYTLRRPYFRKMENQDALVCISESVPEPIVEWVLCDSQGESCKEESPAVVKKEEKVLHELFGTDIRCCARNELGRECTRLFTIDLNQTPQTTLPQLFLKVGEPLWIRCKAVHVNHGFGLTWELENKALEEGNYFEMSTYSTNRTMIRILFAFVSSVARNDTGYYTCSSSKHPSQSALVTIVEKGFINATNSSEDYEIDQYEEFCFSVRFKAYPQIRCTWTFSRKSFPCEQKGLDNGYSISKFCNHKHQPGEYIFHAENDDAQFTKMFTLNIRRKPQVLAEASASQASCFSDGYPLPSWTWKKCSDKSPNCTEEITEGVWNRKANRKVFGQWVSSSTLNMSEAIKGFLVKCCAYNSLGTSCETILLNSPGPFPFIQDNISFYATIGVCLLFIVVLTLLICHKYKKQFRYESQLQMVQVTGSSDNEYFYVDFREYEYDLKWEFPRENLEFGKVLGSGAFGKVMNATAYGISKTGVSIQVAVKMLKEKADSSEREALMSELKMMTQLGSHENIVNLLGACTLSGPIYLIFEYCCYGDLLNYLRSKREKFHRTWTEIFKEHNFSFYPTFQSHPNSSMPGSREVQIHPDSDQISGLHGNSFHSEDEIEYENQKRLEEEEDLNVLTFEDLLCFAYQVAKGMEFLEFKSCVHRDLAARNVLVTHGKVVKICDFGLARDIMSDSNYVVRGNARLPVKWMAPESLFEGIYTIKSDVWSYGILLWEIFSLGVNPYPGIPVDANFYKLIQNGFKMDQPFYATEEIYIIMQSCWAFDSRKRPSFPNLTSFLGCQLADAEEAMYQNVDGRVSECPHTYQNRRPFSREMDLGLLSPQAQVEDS

COLO 205 = assay: Antiproliferative activity against Rb-positive human COLO205 cells assessed as incorporation of [14C]thymidine into DNA after 72 hrs by beta-plate counting analysis
Mus musculus [4] = assay: Unbound Cmax in CrTac:NCR-Foxn1nu (NCR) nude mouse xenografted with human MOLM13 cells at 150 mg/kg, po; assay type: ADME, organism-based, MOLM-13; design: dose 150 mg/kg, route oral; details: in vivo
[5] = target: Cyclin-dependent kinase 4 (Homo sapiens, UniProt P11802); assay: Inhibition of CDK4 in human MOLM13 cells assessed as inhibition of Rb phosphorylation at Ser780 after 24 hrs; assay type: cell-based, MOLM-13
Tumour [6] = assay: Decrease in Rb phosphorylation at Ser780 in tumor of po dosed CrTac:NCR-Foxn1nu (NCR) nude mouse xenografted with human MOLM13 cells after 24 hrs; assay type: functional, organism-based; details: Neoplasm, MOLM-13
Outline: (§2)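 MOLM13 tumor-bearing mice received a single oral dose of 50, 75 or 150 mg/kg. Tumors were harvested at 3, 6 and 24 h, and lysates were assayed for pSTAT5 and pRb. Unbound plasma levels were measured at the same time points. Results are mean ± SEM, n = 3 per group and n = 6 for vehicle.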

[7] = target: Receptor-type tyrosine-protein kinase FLT3 (Homo sapiens, UniProt P36888, ITD); assay: Inhibition of FLT3 ITD mutant in human MOLM13 cells assessed as inhibition of STAT5 phosphorylation at Tyr694 after 24 hrs; assay type: cell-based, MOLM-13
[8] = Antiproliferative activity against Rb-negative human MDA-MB-436 cells assessed as incorporation of [3H]thymidine into DNA after 72 hrs by beta-plate counting analysis; assay type: functional
MOLM-13 = assay: Antiproliferative activity against human MOLM13 cells harboring FLT3 ITD mutant assessed as incorporation of [3H]thymidine into DNA after 72 hrs by beta-plate counting analysis; assay type: functional, cell-based
[9] = target: Cyclin-dependent kinase 1/cyclin B1 (Homo sapiens, UniProt P06493); assay: Inhibition of CDK1/cyclin B (unknown origin) using histone H1 as substrate after 60 mins by scintillation counting analysis in presence of [r-33P]ATP; assay type: protein-complex assay
[10] = Drug uptake in CrTac:NCR-Foxn1nu (NCR) nude mouse at 150 mg/kg, po after 3 hrs; assay type: ADME, organism-based; design: dose 150 mg/kg, route oral; details: in vivo, read-out: Drug uptake
Outline: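 Total plasma drug concentration in mouse PK studies, taken 3 h after a 150 mg/kg oral dose.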

[11] = Total Cmax in rat at 2 mg/kg, po; assay type: ADME, organism-based; design: dose 2 mg/kg, route oral; details: in vivo
[12] = Oral bioavailability in rat; assay type: ADME, organism-based; details: in vivo; outline: as §1
[13] = AUC in rat at 2 mg/kg, po; assay type: ADME, organism-based; design: dose 2 mg/kg, route oral; details: plasma
Tumour [14] = assay: Decrease in STAT5 phosphorylation at Tyr694 in tumor of CrTac:NCR-Foxn1nu (NCR) nude mouse xenografted with human MOLM13 cells at 150 mg/kg, po after 3 hrs; assay type: functional, organism-based; design: dose 150 mg/kg; details: Neoplasm, MOLM-13; outline: as §2
Mus musculus [15] = assay: Toxicity in po dosed CrTac:NCR-Foxn1nu (NCR) nude mouse xenografted with human MOLM13 cells at dose that causing 100% tumor growth inhibition administered qd for 8 days; assay type: organism-based, MOLM-13; details: in vivo, 192 h
Outline: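 Body weight tracked throughout the 8-day once-daily oral study in NCR nude mice carrying MOLM13 xenografts. Doses were 25, 50, 75 and 150 mg/kg, with a vehicle control.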

CYP3A4 = CYP3A4 (Homo sapiens, UniProt P08684); assay: Inhibition of CYP3A4 (unknown origin) at 3 uM; assay type: ADME
[16] = target: Voltage-gated inwardly rectifying potassium channel KCNH2 (Homo sapiens, UniProt Q12809); assay: Binding affinity to human ERG
Cytochrome P450 3A4 = Cytochrome P450 3A4 (Homo sapiens, UniProt P08684); assay: Inhibition of CYP3A4 (unknown origin); assay type: ADME
Sequence of Cytochrome P450 3A4 (P08684 whole entry): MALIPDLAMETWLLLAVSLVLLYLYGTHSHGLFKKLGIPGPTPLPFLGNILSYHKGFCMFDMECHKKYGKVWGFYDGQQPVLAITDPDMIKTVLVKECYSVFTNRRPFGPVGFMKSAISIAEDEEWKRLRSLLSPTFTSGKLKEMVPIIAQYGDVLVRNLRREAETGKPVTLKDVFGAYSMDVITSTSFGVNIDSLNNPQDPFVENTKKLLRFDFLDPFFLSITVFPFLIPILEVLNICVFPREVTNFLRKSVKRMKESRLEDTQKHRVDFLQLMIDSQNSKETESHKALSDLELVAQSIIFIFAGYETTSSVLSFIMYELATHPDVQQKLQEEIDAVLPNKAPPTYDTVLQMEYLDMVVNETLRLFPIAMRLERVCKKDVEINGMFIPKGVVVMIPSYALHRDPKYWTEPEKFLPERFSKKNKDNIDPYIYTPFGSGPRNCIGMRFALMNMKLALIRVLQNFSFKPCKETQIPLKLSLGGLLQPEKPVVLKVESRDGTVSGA

Sequence of Cyclin-dependent kinase 4/cyclin D1 (P11802 whole entry): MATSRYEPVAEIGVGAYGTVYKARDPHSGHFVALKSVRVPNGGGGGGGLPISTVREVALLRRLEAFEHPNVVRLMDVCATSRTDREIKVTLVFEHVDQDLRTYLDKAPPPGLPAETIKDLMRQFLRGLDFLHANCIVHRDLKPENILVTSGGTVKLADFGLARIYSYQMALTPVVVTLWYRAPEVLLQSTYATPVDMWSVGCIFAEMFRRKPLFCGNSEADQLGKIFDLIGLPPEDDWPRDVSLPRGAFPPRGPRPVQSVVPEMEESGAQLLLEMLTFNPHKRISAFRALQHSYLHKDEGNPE
Sequence of Cyclin-dependent kinase 4/cyclin D1 (P24385 whole entry, further chain): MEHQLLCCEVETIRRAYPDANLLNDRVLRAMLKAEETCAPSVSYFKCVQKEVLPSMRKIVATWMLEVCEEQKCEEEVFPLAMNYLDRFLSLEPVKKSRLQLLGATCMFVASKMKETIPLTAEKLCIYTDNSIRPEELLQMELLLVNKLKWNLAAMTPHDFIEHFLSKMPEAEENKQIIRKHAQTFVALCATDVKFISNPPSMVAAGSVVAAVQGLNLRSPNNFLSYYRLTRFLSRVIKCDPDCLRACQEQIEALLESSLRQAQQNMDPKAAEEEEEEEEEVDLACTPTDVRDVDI
Sequence of Cyclin-dependent kinase 1/cyclin B1 (P06493 whole entry): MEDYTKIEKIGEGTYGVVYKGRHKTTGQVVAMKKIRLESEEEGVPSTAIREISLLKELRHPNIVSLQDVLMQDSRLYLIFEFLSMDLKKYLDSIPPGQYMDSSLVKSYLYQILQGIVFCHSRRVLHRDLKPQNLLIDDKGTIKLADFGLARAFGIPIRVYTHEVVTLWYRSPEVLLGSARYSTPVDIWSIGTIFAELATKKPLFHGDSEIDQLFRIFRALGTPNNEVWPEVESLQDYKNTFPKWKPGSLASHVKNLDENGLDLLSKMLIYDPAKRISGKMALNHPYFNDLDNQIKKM
Sequence of Cyclin-dependent kinase 1/cyclin B1 (P14635 whole entry, further chain): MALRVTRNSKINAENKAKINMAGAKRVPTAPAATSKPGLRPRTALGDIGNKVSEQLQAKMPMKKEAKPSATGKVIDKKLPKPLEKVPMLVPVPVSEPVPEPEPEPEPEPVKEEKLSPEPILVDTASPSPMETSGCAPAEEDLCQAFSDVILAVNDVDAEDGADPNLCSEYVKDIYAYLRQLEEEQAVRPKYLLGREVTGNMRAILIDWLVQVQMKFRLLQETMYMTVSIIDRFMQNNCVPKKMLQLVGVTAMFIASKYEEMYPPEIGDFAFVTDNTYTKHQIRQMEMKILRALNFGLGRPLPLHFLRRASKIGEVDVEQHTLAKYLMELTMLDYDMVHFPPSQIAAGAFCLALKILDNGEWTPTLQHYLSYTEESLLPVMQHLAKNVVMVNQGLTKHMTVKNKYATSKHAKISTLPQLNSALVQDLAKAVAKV
Sequence of Cyclin-dependent kinase 4 (P11802 whole entry): as the sequence (P11802 whole entry) above
Sequence of CYP3A4 (P08684 whole entry): as the sequence (P08684 whole entry) above
Sequence of Voltage-gated inwardly rectifying potassium channel KCNH2 (Q12809 whole entry): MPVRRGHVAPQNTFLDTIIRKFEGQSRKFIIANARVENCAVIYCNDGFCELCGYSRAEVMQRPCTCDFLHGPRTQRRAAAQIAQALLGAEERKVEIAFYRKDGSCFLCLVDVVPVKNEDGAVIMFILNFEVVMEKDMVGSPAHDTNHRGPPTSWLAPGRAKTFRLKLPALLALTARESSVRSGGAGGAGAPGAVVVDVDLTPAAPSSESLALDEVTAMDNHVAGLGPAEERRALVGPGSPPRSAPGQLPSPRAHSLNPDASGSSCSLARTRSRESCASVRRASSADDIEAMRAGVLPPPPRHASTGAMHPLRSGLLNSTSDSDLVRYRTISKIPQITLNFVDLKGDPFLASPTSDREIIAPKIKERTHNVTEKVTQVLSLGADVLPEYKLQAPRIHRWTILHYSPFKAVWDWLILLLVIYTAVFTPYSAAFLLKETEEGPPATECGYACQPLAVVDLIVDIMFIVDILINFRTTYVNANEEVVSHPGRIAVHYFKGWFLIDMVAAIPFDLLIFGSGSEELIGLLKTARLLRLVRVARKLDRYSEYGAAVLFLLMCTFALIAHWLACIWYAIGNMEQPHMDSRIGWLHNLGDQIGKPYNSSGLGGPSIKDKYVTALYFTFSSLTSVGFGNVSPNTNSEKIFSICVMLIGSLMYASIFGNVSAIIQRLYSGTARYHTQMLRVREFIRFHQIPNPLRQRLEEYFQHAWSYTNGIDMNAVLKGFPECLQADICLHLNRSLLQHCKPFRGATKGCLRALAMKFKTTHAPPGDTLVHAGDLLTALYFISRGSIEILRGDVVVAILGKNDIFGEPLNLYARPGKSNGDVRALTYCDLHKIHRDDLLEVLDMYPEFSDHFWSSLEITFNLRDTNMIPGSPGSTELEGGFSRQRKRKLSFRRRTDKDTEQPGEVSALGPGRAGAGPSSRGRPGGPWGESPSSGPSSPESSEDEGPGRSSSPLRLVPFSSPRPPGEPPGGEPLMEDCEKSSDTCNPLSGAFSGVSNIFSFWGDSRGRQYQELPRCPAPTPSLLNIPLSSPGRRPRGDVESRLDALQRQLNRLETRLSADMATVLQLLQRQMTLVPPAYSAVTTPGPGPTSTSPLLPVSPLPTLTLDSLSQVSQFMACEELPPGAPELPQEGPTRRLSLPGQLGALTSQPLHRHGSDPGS

SMILES | IC50 [1] [µM] | clearance [2] [L/h/kg] | IC50 [3] [µM] | IC50 (COLO 205) [µM] | IC50 (MOLM-13) [µM] | IC50 [9] [µM] | Cmax [11] [µM] | bioavailability [12] [%] | AUC [13] [nM·h] | IC50 [8] [µM] | Activity (Mus musculus [15]) | also measured
CN(C)C1CCN(c2ccc(Nc3ncc4c5ccncc5n([C@H]5CC[C@H](C)CC5)c4n3)nn2)CC1 | 0.002 | 0.61 | 0.004 | 0.011 | 0.009 | 2.2 | 0.13 | 28 | 1570 | 2.15 | – | Ratio IC50 (Homo sapiens): > 1000; fCmax (Mus musculus [4]): 0.024 µM; IC50 [5]: 0.023 µM; inhibition (Tumour [6]): Dose-dependent effect; IC50 [7]: 0.052 µM; concentration at 3 h [10]: 0.85 µM; inhibition (Tumour [14]): inactive
COc1nc(Nc2ncc3c4ccncc4n([C@H]4CC[C@H](C)CC4)c3n2)ccc1N1CCC(N(C)C)CC1 | 0.003 | 0.55 | 0.0002 | 0.054 | 0.002 | 0.79 | – | 62 | – | 1.12 | Toxic | –
Clc1nccc2c3cnc(Nc4ccc(N5CCNCC5)cn4)nc3n(C3CCCC3)c12 | 0.004 | 1.7 | 0.005 | 0.063 | 0.009 | 3.3 | – | – | – | 2.1 | – | inhibition at 3 µM (CYP3A4): < 10%; IC50 [16]: 2 µM; IC50 (Cytochrome P450 3A4): > 10 µM

Further compounds by falling IC50 (COLO 205), results first:

IC50 [1] [µM] | clearance [2] [L/h/kg] | IC50 [3] [µM] | IC50 (COLO 205) [µM] | IC50 (MOLM-13) [µM] | IC50 [9] [µM] | Cmax [11] [µM] | bioavailability [12] [%] | AUC [13] [nM·h] | SMILES | IC50 [8] [µM] | Activity (Mus musculus [15]) | also measured
0.001 | 1.2 | 0.0006 | 0.016 | 0.013 | 2.68 | – | 88 | – | CN(C)C1CCN(c2ccc(Nc3ncc4c5ccncc5n([C@H]5CC[C@H](C)CC5)c4n3)nc2F)CC1 | 1.47 | Toxic | –
– | 0.6 | – | 0.009 | 0.004 | 1.54 | 0.28 | 46 | 3240 | C[C@@H](O)CN(C)C1CCN(c2ccc(Nc3ncc4c5ccncc5n([C@H]5CC[C@H](C)CC5)c4n3)nn2)CC1 | 0.91 | – | –
